Data as given in ChEMBL document CHEMBL1136835, “CB2 selective sulfamoyl benzamides: optimization of the amide functionality” (Bioorg Med Chem Lett, 2009).

Assays:
Homo sapiens = species on record: Homo sapiens; assay: Ratio of Ki for human cloned CB1 receptor to Ki for human cloned CB2 receptor
Outline: (§1)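 Cloned human CB1 or CB2 receptor membranes incubated with 0.2–0.6 nM [3H]CP55940 in 50 mM Tris–HCl pH 7.0 with 5.0 mM MgCl2, 1.0 mM EGTA and 1.0 mg/ml fatty-acid-free BSA. CB2 ran 60 min at room temperature and CB1 120 min at 30 °C. Samples filtered through PEI/BSA-soaked GF/C filters and rinsed six times with cold buffer. Counted by scintillation, with nonspecific binding defined by WIN55212-2. Ki is the geometric mean of at least three determinations.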

Cannabinoid receptor 2 [1] = molecular target: T1, Cannabinoid receptor 2 (Homo sapiens, UniProt P34972); assay: Displacement of [3H]CP-55940 from human cloned CB2 receptor by scintillation spectrometry; outline: as §1
T1 sequence (P34972 whole entry): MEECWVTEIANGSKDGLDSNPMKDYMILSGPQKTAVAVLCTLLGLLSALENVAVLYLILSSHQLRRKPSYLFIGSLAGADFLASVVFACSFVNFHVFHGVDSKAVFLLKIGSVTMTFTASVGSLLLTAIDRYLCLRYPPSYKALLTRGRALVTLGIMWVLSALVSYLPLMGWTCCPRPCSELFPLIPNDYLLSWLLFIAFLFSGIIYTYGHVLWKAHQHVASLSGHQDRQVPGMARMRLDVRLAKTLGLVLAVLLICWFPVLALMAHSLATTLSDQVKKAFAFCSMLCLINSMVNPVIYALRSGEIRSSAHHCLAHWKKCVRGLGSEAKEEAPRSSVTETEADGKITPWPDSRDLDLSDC

Cannabinoid receptor 2 [2] = molecular target: T1, Cannabinoid receptor 2; assay: Agonist activity at human cloned CB2 receptor assessed as stimulation of [35S]GTPgammaS binding
Cannabinoid receptor 1 [3] = molecular target: T2, Cannabinoid receptor 1 (Homo sapiens, UniProt P21554); assay: Displacement of [3H]CP-55940 from human cloned CB1 receptor by scintillation spectrometry; outline: as §1
T2 sequence (P21554 whole entry): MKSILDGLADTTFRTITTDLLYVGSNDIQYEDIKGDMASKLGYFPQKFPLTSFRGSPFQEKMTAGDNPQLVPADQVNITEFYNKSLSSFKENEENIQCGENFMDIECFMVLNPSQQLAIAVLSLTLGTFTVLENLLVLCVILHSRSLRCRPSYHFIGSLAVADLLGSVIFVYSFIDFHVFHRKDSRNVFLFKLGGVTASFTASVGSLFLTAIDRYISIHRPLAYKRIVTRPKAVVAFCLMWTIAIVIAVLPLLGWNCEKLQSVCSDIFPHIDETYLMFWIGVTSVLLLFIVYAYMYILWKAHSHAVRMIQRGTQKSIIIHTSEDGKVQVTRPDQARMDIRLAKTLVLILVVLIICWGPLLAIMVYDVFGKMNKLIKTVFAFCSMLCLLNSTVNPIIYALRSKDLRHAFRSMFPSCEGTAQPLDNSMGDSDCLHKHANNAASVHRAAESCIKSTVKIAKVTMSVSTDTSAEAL

Rattus norvegicus [4] = assay: Antiallodynic activity in rat hind paw incisional model assessed as mechanical paw-withdrawal threshold at 30 mg/kg, ip after 30 mins relative to control; format: functional; settings: route intraperitoneal
Outline: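 Rat hindpaw incision model. Mechanical paw-withdrawal threshold measured on the left hindpaw, 30 min after ip dosing at 30 mg/kg. N = 8 per group. Compared with the vehicle-treated group.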

[5] = Metabolic stability in human liver microsomes after 30 mins; format: ADME, Microsome; settings: read-out: Stability
[6] = Metabolic stability in rat liver microsomes after 30 mins; format: ADME, Microsome; settings: read-out: Stability
Rattus norvegicus [7] = assay: Antiallodynic activity in rat hind paw incisional model assessed as mechanical paw-withdrawal threshold at 300 mg/kg, po after 120 mins in presence of aminobenzotriazole relative to aminobenzotriazole-treated control; format: functional
Outline: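 Rat hindpaw incision model. Rats pretreated with the P450 suicide inhibitor aminobenzotriazole, then dosed 300 mg/kg po 120 min before testing. Left hindpaw mechanical withdrawal threshold read, N = 8 per group. One-way ANOVA with protected t-test against ABT-vehicle incised animals.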

Cannabinoid receptor 1 [8] = molecular target: T2, Cannabinoid receptor 1; assay: Displacement of [3H]CP-55940 from human cloned CB1 receptor at 10 uM by scintillation spectrometry

Structure (SMILES) | Ratio Ki (Homo sapiens) | Ki (Cannabinoid receptor 2 [1]) | EC50 (Cannabinoid receptor 2 [2]) | Ki (Cannabinoid receptor 1 [3]) | Activity (Rattus norvegicus [4]) | remaining at 0.5 h [5] | remaining at 0.5 h [6] | Activity (Rattus norvegicus [7]) | Activity (Cannabinoid receptor 1 [8])
Cc1ccc(-c2noc(CC3CCCCC3)n2)cc1S(=O)(=O)N1CCOCC1 | 5.9 | 0.13 µM | 0.11 µM | 0.74 µM |  |  |  |  | 
Cc1ccc(NC(=O)[C@@H]2C[C@@]3(C)CC[C@]2(C)O3)cc1S(=O)(=O)N1CCOCC1 | 4.4 | 0.66 µM |  | 2.9 µM |  |  |  |  | 
Cc1ccc(-c2n[nH]c(CC(C)(C)C)n2)cc1S(=O)(=O)N1CCOCC1 | 1.6 | 0.085 µM | 0.064 µM | 0.14 µM |  |  |  |  | 
Cc1ccc(-c2cnc(C(C)(C)C)[nH]2)cc1S(=O)(=O)N1CCOCC1 | 9.4 |  |  |  |  |  |  |  | 
Cc1ccc(NC(=O)C2CCCCC2)cc1S(=O)(=O)N1CCOCC1 | 16 | 0.12 µM |  | 1.9 µM |  |  |  |  | 
O=C(NCc1ccccc1)c1ccc(Br)c(S(=O)(=O)N2CCOCC2)c1 |  | 0.8 µM |  | > 1 µM |  |  |  |  | 
Cc1ccc(-c2nc(C(C)(C)C)c[nH]2)cc1S(=O)(=O)N1CCOCC1 | 48 | 0.023 µM | 0.058 µM | 1.1 µM |  |  |  |  | 
Cc1ccc(-c2nc(CC(C)(C)C)cs2)cc1S(=O)(=O)N1CCOCC1 | 38 | 0.0052 µM | 0.023 µM | 0.2 µM |  |  |  |  | 
Cc1ccc(NC(=O)C2C(C)(C)C2(C)C)cc1S(=O)(=O)N1CCOCC1 | 150 | 0.023 µM | 0.011 µM | 3.4 µM | 183% | 1% | 2% | 262% | 
Cc1ccc(NC(=O)C2CCCCC2(C)C)cc1S(=O)(=O)N1CCOCC1 (stereo unspecified) | 72 | 0.011 µM | 8.4 µM | 0.79 µM |  |  |  |  | 
Cc1ccc(NC(=O)[C@@H]2C(C)(C)[C@@H]3CC[C@@]2(C)C3)cc1S(=O)(=O)N1CCOCC1 | 380 | 0.0017 µM | 0.0096 µM | 0.64 µM |  |  |  |  | 
Cc1ccc(-c2n[nH]c(CC3CCCCC3)n2)cc1S(=O)(=O)N1CCOCC1 | 11 | 0.027 µM | 0.057 µM | 0.31 µM |  |  |  |  | 
Cc1ccc(-c2nc(C(C)(C)C)cs2)cc1S(=O)(=O)N1CCOCC1 | 47 | 0.0057 µM | 0.021 µM | 0.26 µM |  |  |  |  | 
Cc1ccc(C(=O)N[C@H]2C(C)(C)[C@@H]3CC[C@@]2(C)C3)cc1S(=O)(=O)N1CCOCC1 | 11 | 0.048 µM | 0.025 µM | 0.54 µM |  |  |  |  | 
Cc1ccc(-c2c[nH]c(C(C)(C)C)n2)cc1S(=O)(=O)N1CCOCC1 |  | 0.081 µM | 0.13 µM | 0.77 µM |  |  |  |  | 
Cc1ccc(C(=O)N[C@@H]2C(C)(C)[C@@H]3CC[C@@]2(C)C3)cc1S(=O)(=O)N1CCOCC1 | 31 | 0.0039 µM | 0.0046 µM | 0.13 µM |  |  |  |  | 
Cc1ccc(-c2noc(CC(C)(C)C)n2)cc1S(=O)(=O)N1CCOCC1 | 4.5 | 0.059 µM | 0.07 µM | 0.27 µM |  |  |  |  | 
Cc1ccc(NC(=O)C2(C)CCCCC2)cc1S(=O)(=O)N1CCOCC1 | 34 | 0.035 µM | 0.033 µM | 1.2 µM |  |  |  |  | 
Cc1ccc(NC(=O)C(C(C)(C)C)C(C)(C)C)cc1S(=O)(=O)N1CCOCC1 | 110 | 0.011 µM | 0.031 µM | 1.2 µM |  |  |  |  | 

Structure (SMILES) | Ratio Ki (Homo sapiens) | Ki (Cannabinoid receptor 2 [1]) | EC50 (Cannabinoid receptor 2 [2]) | Ki (Cannabinoid receptor 1 [3]) | Activity (Rattus norvegicus [4]) | remaining at 0.5 h [5] | remaining at 0.5 h [6] | Activity (Rattus norvegicus [7]) | Activity (Cannabinoid receptor 1 [8])
Cc1ccc(-c2nnn[nH]2)cc1S(=O)(=O)N1CCOCC1 |  | > 5 µM |  | > 5 µM |  |  |  |  | 
Cc1ccc(-c2n[nH]c(C(C)(C)C)n2)cc1S(=O)(=O)N1CCOCC1 | 5.3 | 0.1 µM | 0.13 µM | 0.53 µM |  |  |  |  | 
Cc1ccc(NC(=O)c2cccc(Cl)c2)cc1S(=O)(=O)N1CCOCC1 | 2.3 | 0.12 µM | 0.22 µM | 0.27 µM |  |  |  |  | 
Cc1ccc(NC(=O)C2CCCCC2C)cc1S(=O)(=O)N1CCOCC1 (stereo unspecified) | 130 | 0.014 µM | 0.042 µM | 1.8 µM |  |  |  |  | 
Cc1ccc(NC(=O)c2ccccc2Cl)cc1S(=O)(=O)N1CCOCC1 | 6.5 | 0.17 µM | 0.39 µM | 1.1 µM |  |  |  |  | 
Cc1ccc(-c2nc(CC3CCCCC3)cs2)cc1S(=O)(=O)N1CCOCC1 | 17 | 0.023 µM | 0.12 µM | 0.39 µM |  |  |  |  | 
Cc1ccc(-c2cc(CC(C)(C)C)[nH]n2)cc1S(=O)(=O)N1CCOCC1 | 10 | 0.075 µM | 0.12 µM | 0.75 µM |  |  |  |  | 
Cc1ccc(-c2nnn(CC3CCCCC3)n2)cc1S(=O)(=O)N1CCOCC1 | 6.9 | 0.082 µM | 0.078 µM | 0.56 µM |  |  |  |  | 
Cc1ccc(C(=O)NC(C(C)(C)C)C(C)(C)C)cc1S(=O)(=O)N1CCOCC1 | 9 |  |  |  |  |  |  |  | 
Cc1ccc(-c2cc(CC3CCCCC3)[nH]n2)cc1S(=O)(=O)N1CCOCC1 | 16 | 0.087 µM | 0.19 µM | 1.4 µM |  |  |  |  | 
Cc1ccc(NC(=O)C(C)(C(F)(F)F)C(F)(F)F)cc1S(=O)(=O)N1CCOCC1 | 20 | 0.023 µM | 0.029 µM | 0.47 µM |  |  |  |  | 
Cc1ccc(NC(=O)c2ccc(Cl)cc2)cc1S(=O)(=O)N1CCOCC1 |  | 2.9 µM |  |  |  |  |  |  | 25%
Cc1ccc(NC(=O)C(C)(C)C)cc1S(=O)(=O)N1CCOCC1 |  | 0.54 µM |  |  |  |  |  |  | 4.7%
Cc1ccc(NC(=O)[C@H]2C[C@@]3(C)CC[C@]2(C)O3)cc1S(=O)(=O)N1CCOCC1 |  | 2 µM |  |  |  |  |  |  | 44%
Cc1ccc(-c2noc(C(C)(C)C)n2)cc1S(=O)(=O)N1CCOCC1 | 6.8 | 0.075 µM | 0.077 µM | 0.51 µM |  |  |  |  | 
Cc1ccc(-c2nnn(CC(C)(C)C)n2)cc1S(=O)(=O)N1CCOCC1 | 7.6 | 0.017 µM | 0.049 µM | 0.13 µM |  |  |  |  | 
Cc1ccc(-c2nc(CC(C)(C)C)c[nH]2)cc1S(=O)(=O)N1CCOCC1 | 31 | 0.036 µM | 0.047 µM | 1.1 µM |  |  |  |  | 
Cc1ccc(NC(=O)[C@H]2C(C)(C)[C@@H]3CC[C@@]2(C)C3)cc1S(=O)(=O)N1CCOCC1 | 130 | 0.0094 µM | 0.049 µM | 1.2 µM |  |  |  |  | 
Cc1ccc(-c2cc(C(C)(C)C)[nH]n2)cc1S(=O)(=O)N1CCOCC1 |  | 0.16 µM | 0.13 µM | 6.99 µM |  |  |  |  | 
